In brackets after ≈: the same amount, converted by molar mass. Activity calls are given as the source filed them.
Key:
[1] = test system: Mycobacterium tuberculosis; experiment: Ratio of MIC90 for Mycobacterium tuberculosis H37Rv in GASTD medium supplemented with 100 uM FeCl3 to MIC90 for Mycobacterium tuberculosis H37Rv in Fe-deficient GASTD medium; format: functional
Summary of the method: (§1)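 Virulent H37Rv, twofold microdilution in iron-limiting GASTD or GASTD plus 100 μM FeCl3, started at OD600 0.001 from deferrated stocks. Compounds were added in DMSO (0.5% final) up to 500 μM or the solubility limit. Cultures sat stationary for 10 days at 37 °C, read at OD600. IC50 from sigmoidal fits to triplicates; MIC90 is the lowest concentration giving ≥90% inhibition versus DMSO controls. Ratios are +Fe/GASTD.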

HeLa [2] = experiment: Cytotoxicity against human HeLa cells at 10 uM after 24 hrs by ATPLite assay; format: cell-based
Summary of the method: (§2)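 HeLa cells in 96-well format, read with an ATPLite reagent-based viability assay. Cell–compound contact lasted 4 hr or 24 hr, and viability was expressed relative to untreated controls.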

Yersinia pestis [3] = experiment: Bacteriostatic activity against Yersinia pestis KIM6-2082.1+ in PMHD medium at 2 times MIC after 3 days by colony counting; format: functional, organism-based
Yersinia pestis [4] = experiment: Antimicrobial activity against Yersinia pestis KIM6-2082.1+ in PMHD medium supplemented with 100 uM FeCl3 after 26 hrs by spectrophotometric analysis; format: functional, organism-based
Yersinia pestis [5] = experiment: Ratio of MIC90 for Yersinia pestis KIM6-2082.1+ in PMHD medium supplemented with 100 uM FeCl3 to IC50 for Yersinia pestis KIM6-2082.1+ in Fe-deficient PMHD medium; format: functional
[6] = test system: Mycobacterium tuberculosis; experiment: Ratio of IC50 for Mycobacterium tuberculosis H37Rv in GASTD medium supplemented with 100 uM FeCl3 to IC50 for Mycobacterium tuberculosis H37Rv in Fe-deficient GASTD medium; format: functional; summary of the method: as §1
[7] = test system: Mycobacterium tuberculosis; experiment: Bactericidal activity against Mycobacterium tuberculosis H37Rv in GASTD medium at 4 times MIC after 30 days by colony counting; format: functional, organism-based
Summary of the method: (§3)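 Duplicate GASTD cultures were treated and incubated as in the growth assay (37 °C, 10 days), then serial 10-fold dilutions were plated on Middlebrook 7H11. Colonies were counted after 30 days at 37 °C and reported as CFU/mL. Bactericidal was defined as >99% killing relative to inoculum.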

Yersinia pestis [8] = experiment: Ratio of IC50 for Yersinia pestis KIM6-2082.1+ in PMHD medium supplemented with 100 uM FeCl3 to IC50 for Yersinia pestis KIM6-2082.1+ in Fe-deficient PMHD medium; format: functional
[9] = test system: Mycobacterium tuberculosis; experiment: Antimicrobial activity against Mycobacterium tuberculosis H37Rv in GASTD medium after 10 days by spectrophotometric analysis; format: functional, organism-based; details: 240 h; summary of the method: as §1
[10] = test system: Mycobacterium tuberculosis; experiment: Antimicrobial activity against Mycobacterium tuberculosis H37Rv in GASTD medium supplemented with 100 uM FeCl3 after 10 days by spectrophotometric analysis; format: functional, organism-based; details: 240 h; summary of the method: as §1
HeLa [11] = experiment: Cytotoxicity against human HeLa cells at 7 uM after 24 hrs by ATPLite assay; format: cell-based; summary of the method: as §2
Yersinia pestis [12] = experiment: Antimicrobial activity against Yersinia pestis KIM6-2082.1+ in PMHD medium after 26 hrs by spectrophotometric analysis; format: functional, organism-based
[13] = test system: Mycobacterium tuberculosis; experiment: Bactericidal activity against Mycobacterium tuberculosis H37Rv in GASTD medium at 2 times MIC after 30 days by colony counting; format: functional, organism-based; summary of the method: as §3
Yersinia pestis [14] = experiment: Bactericidal activity against Yersinia pestis KIM6-2082.1+ in PMHD medium at 2 times MIC after 3 days by colony counting; format: functional, organism-based
Yersinia pestis [15] = experiment: Bacteriostatic activity against Yersinia pestis KIM6-2082.1+ in PMHD medium at MIC after 3 days by colony counting; format: functional, organism-based
Yersinia pestis [16] = experiment: Bactericidal activity against Yersinia pestis KIM6-2082.1+ in PMHD medium at MIC after 3 days by colony counting; format: functional, organism-based
HeLa [17] = experiment: Cytotoxicity against human HeLa cells at 125 uM after 24 hrs by ATPLite assay relative to control; format: cell-based; summary of the method: as §2
HeLa [18] = experiment: Cytotoxicity against human HeLa cells at 125 uM after 4 hrs by ATPLite assay; format: cell-based; summary of the method: as §2
HeLa [19] = experiment: Cytotoxicity against human HeLa cells at 21 uM after 24 hrs by ATPLite assay; format: cell-based; summary of the method: as §2
HeLa [20] = experiment: Cytotoxicity against human HeLa cells at 16 uM after 24 hrs by ATPLite assay; format: cell-based; summary of the method: as §2
HeLa [21] = experiment: Cytotoxicity against human HeLa cells at 0.2 uM after 24 hrs by ATPLite assay; format: cell-based; summary of the method: as §2

Row | SMILES | Ratio [1] | IC50 (Yersinia pestis [4]) [µM] | MIC90 (Yersinia pestis [4]) [µM] | Ratio (Yersinia pestis [5]) | Ratio IC50 [6] | Ratio IC50 (Yersinia pestis [8]) | IC50 [9] [µM] | MIC90 [9] [µM] | IC50 [10] [µM] | MIC90 [10] [µM] | IC50 (Yersinia pestis [12]) [µM] | MIC90 (Yersinia pestis [12]) [µM] | Activity [13] | Activity (Yersinia pestis [14]) | further results
1 | CSC(=S)N/N=C/c1ccccc1O | 1 | > 59 | > 59 | >4 | 1 | >15 | 3 | 7 (≈ 1.58 µg/mL) | 2 | 6 (≈ 1.36 µg/mL) | 4 | 15 (≈ 3.39 µg/mL) | – | – | Activity (HeLa [2]): Non-toxic; Activity (Yersinia pestis [3]): Active; Activity [7]: Active; Activity (HeLa [11]): Non-toxic
2 | CSC(=S)N/N=C(\C)c1ccccc1O | 1 | 156 | 233 (≈ 56 µg/mL) | 2 | 1 | >3 | 4 | 10 (≈ 2.4 µg/mL) | 4 | 9 (≈ 2.16 µg/mL) | 61 | 116 (≈ 27.9 µg/mL) | Active | Active | Activity (HeLa [2]): Non-toxic; Activity (HeLa [11]): Non-toxic
3 | CSC(=S)N/N=C/c1ccc(O)cc1 | 1 | > 233 | > 233 | – | 1 | >2 | 31 | 59 (≈ 13.4 µg/mL) | 33 | 59 (≈ 13.4 µg/mL) | 137 | 388 (≈ 87.8 µg/mL) | Active | – | Activity (Yersinia pestis [15]): Active
4 | N=C(N)N1N=C(c2ccccc2O)C[C@H]1c1ccccc1O | 1 | > 63 | > 63 | >1 | 1 | >9 | 44 | 66 (≈ 19.6 µg/mL) | 23 | 66 (≈ 19.6 µg/mL) | 7 | 42 (≈ 12.4 µg/mL) | Active | – | Activity (Yersinia pestis [16]): Active
5 | N=C(NO)N1N=C(c2ccccc2O)C[C@H]1c1ccc(O)cc1 | 0.2 | > 63 | > 63 | >3 | 0.5 | >13 | 47 | 125 (≈ 39 µg/mL) | 22 | 31 (≈ 9.68 µg/mL) | 5 | 21 (≈ 6.56 µg/mL) | Active | Active | Activity (HeLa [17]): 70%; Activity (HeLa [18]): Non-toxic; Activity (HeLa [19]): Non-toxic; Activity (HeLa [20]): Non-toxic
6 | O=C(NO)N1CCN(C(=S)N/N=C/c2ccccc2O)CC1 | – | > 4 | > 4 | >20 | – | >100 | 20 | > 31 | > 8 | > 8 | 0.04 | 0.2 (≈ 0.0647 µg/mL) | – | – | Activity (Yersinia pestis [3]): Active; Activity (HeLa [21]): Non-toxic
7 | N=C(NO)N1N=C(c2ccccc2O)C[C@H]1c1ccccc1O | >1 | > 16 | > 16 | >1 | 1 | >4 | 37 | 125 (≈ 39 µg/mL) | 32 | > 125 | 4 | 16 (≈ 5 µg/mL) | Active | Active | Activity (HeLa [19]): Non-toxic; Activity (HeLa [20]): Non-toxic

Source: ChEMBL document CHEMBL1914393, “Chemical scaffolds with structural similarities to siderophores of nonribosomal peptide-polyketide origin as novel antimicrobials against Mycobacterium tuberculosis and Yersinia pestis” (Bioorg Med Chem Lett, 2011)
